# Data as given in ChEMBL document CHEMBL2169868, “Flavone-based novel antidiabetic and antidyslipidemic agents” (J Med Chem, 2012).
# Active and inactive are the calls of the source. The calls are words filed in the database; no cut-off is given here.
# How the values were obtained:
# [1] = system: Mus musculus; test: Antidyslipidemic activity in diabetic C57BL/KsJ db/db mouse model assessed as increase in plasma HDL-C/cholesterol ratio at 25 mg/kg, po qd for 10 days; type: functional
# Procedure, shortened: (§1)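 db/db mice (blood glucose 200−350, TG 170−250, cholesterol 170−250, HDL-C 32−40 mg/dL) dosed orally at 25 mg/kg daily for 10 days; retro-orbital blood taken on day 11 for plasma TG, cholesterol and HDL-C (and HDL-C/CHOL ratio); mean % change versus vehicle control, 5 mice per group; Student t test.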
# [2] = system: Syrian golden hamster; test: Antidyslipidemic activity in high fructose and high-fat diet fed dyslipidemic Syrian golden hamster model assessed as reduction in LDL-cholesterol level at 100 mg/kg/day for 7 days; type: functional, Mesocricetus auratus; design: scale not given: the % may be the effect or the level left
# Procedure, shortened: (§2)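 Syrian golden hamsters fed high-fructose high-fat diet; oral dosing in 1% gum acacia at 10, 30, 100 mg/kg (or 25 mg/kg) for 7 days, sham control given vehicle; plasma TG, cholesterol, LDL-C, HDL-C, glycerol and NEFA (kits), lipoprotein lipase activity and body weight; % change versus HFD control, six hamsters per group.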
# [3] = system: Rattus norvegicus; test: Antihyperlipidemic activity in Triton-induced dyslipidemic Wistar rat model assessed as reduction in triglyceride level at 100 mg/kg, po; type: functional; design: scale not given: the % may be the effect or the level left
# Procedure, shortened: (§3)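 Male Wistar rats, 8−10 weeks, about 160 g, fed normal pellet diet. Triton X-100 given at 400 mg/kg ip; compound given orally in 1% gum acacia. Retro-orbital blood taken 18 h after Triton and serum separated at 1500g for 10 min. TG and cholesterol measured by kit. Mean % change versus dyslipidemic control, 5 animals.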
# [4] = system: Rattus norvegicus; test: Antihyperlipidemic activity in Triton-induced dyslipidemic Wistar rat model assessed as reduction in cholesterol level at 100 mg/kg, po; type: functional; design: scale not given: the % may be the effect or the level left; procedure, shortened: as §3
# [5] = system: Rattus norvegicus; test: Antihyperlipidemic activity in Triton-induced dyslipidemic Wistar rat model assessed as reduction in phospholipid level at 100 mg/kg, po; type: functional; design: scale not given: the % may be the effect or the level left; procedure, shortened: as §3
# [6] = system: Mus musculus; test: Antidyslipidemic activity in diabetic C57BL/KsJ db/db mouse model assessed as increase in plasma HDL-cholesterol level at 25 mg/kg, po qd for 10 days; type: functional; procedure, shortened: as §1
# [7] = system: Mus musculus; test: Antidyslipidemic activity in diabetic C57BL/KsJ db/db mouse model assessed as reduction in plasma triglyceride level at 25 mg/kg, po qd for 10 days; type: functional; design: scale not given: the % may be the effect or the level left; procedure, shortened: as §1
# [8] = system: Mus musculus; test: Antihyperglycemic activity in diabetic C57BL/KsJ db/db mouse model assessed as reduction in hyperglycemia at 25 mg/kg, po qd for 10 days; type: functional; design: scale not given: the % may be the effect or the level left
# Procedure, shortened: (§4)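 db/db mice (C57BL/KsJ, 12−18 weeks, 40−50 g, glucose 200−350 mg/dL), housed at 23 ± 2.0 °C on a 12 h light cycle. Oral dosing daily for 10 days. Blood glucose checked each morning through day 9. Body weight recorded daily from day 1 to day 10. Mean % change versus vehicle, 5 mice per group; Student t test.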
# [9] = system: Rattus norvegicus; test: Antidiabetic activity in sucrose loaded Wistar rat model assessed as reduction in glucose levels at 100 mg/kg, po; type: functional; design: scale not given: the % may be the effect or the level left
# [10] = system: Syrian golden hamster; test: Antidyslipidemic activity in high fructose and high-fat diet fed dyslipidemic Syrian golden hamster model assessed as reduction in cholesterol level at 100 mg/kg/day for 7 days; type: functional, Mesocricetus auratus; design: scale not given: the % may be the effect or the level left
# [11] = system: Syrian golden hamster; test: Antidyslipidemic activity in high fructose and high-fat diet fed dyslipidemic Syrian golden hamster model assessed as reduction in triglyceride level at 100 mg/kg/day for 7 days; type: functional, Mesocricetus auratus; design: scale not given: the % may be the effect or the level left; procedure, shortened: as §2
# [12] = system: Mus musculus; test: Reduction in body weight in diabetic C57BL/KsJ db/db mouse model in hyperglycemia at 25 mg/kg, po qd for 10 days relative to untreated control; type: functional; procedure, shortened: as §4
# [13] = system: Mus musculus; test: Antihyperglycemic activity in diabetic C57BL/KsJ db/db mouse model assessed as reduction in plasma insulin level in hyperglycemia at 25 mg/kg, po qd for 10 days; type: functional; design: scale not given: the % may be the effect or the level left
# Procedure, shortened: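 db/db mice dosed orally every day for 10 days. On day 11, retro-orbital blood was drawn and plasma insulin measured. Mean % change versus vehicle-treated control, 5 mice per group; Student t test.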
# [14] = system: Syrian golden hamster; test: Antidyslipidemic activity in high fructose and high-fat diet fed dyslipidemic Syrian golden hamster model assessed as reduction in body weight at 100 mg/kg/day for 7 days; type: functional, organism-based; settings: Mesocricetus auratus; procedure, shortened: as §2
# [15] = system: Mus musculus; test: Antihyperglycemic activity in diabetic C57BL/KsJ db/db mouse model assessed as improvement in glucose tolerance in hyperglycemia at 25 mg/kg, po qd for 10 days; type: functional
# Procedure, shortened: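 Male/female C57BL/KsJ db/db mice, 12−18 weeks, 40−50 g, selected for glucose 200−350 mg/dL. Oral dosing daily for 10 days. OGTT on day 10 after an overnight fast: compound at −30 min, then 3 g/kg oral glucose at 0 min. Glucose read at 30, 60, 90 and 120 min. AUC taken versus vehicle, 5 mice per group.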
# [16] = system: Mus musculus; test: Antidyslipidemic activity in diabetic C57BL/KsJ db/db mouse model assessed as reduction in plasma cholesterol level at 25 mg/kg, po qd for 10 days; type: functional; design: scale not given: the % may be the effect or the level left; procedure, shortened: as §1
# [17] = system: Syrian golden hamster; test: Antidyslipidemic activity in high fructose and high-fat diet fed dyslipidemic Syrian golden hamster model assessed as increase in HDL-cholesterol level at 100 mg/kg/day for 7 days; type: functional, Mesocricetus auratus
# [18] = system: Syrian golden hamster; test: Antidyslipidemic activity in high fructose and high-fat diet fed dyslipidemic Syrian golden hamster model assessed as reduction in LDL-cholesterol level at 25 mg/kg/day for 7 days; type: functional, Mesocricetus auratus; design: scale not given: the % may be the effect or the level left; procedure, shortened: as §2
# [19] = system: Syrian golden hamster; test: Antidyslipidemic activity in high fructose and high-fat diet fed dyslipidemic Syrian golden hamster model assessed as reduction in body weight at 25 mg/kg/day for 7 days; type: functional, Mesocricetus auratus; design: scale not given: the % may be the effect or the level left; procedure, shortened: as §2
# [20] = system: Syrian golden hamster; test: Antidyslipidemic activity in high fructose and high-fat diet fed dyslipidemic Syrian golden hamster model assessed as reduction in triglyceride level at 25 mg/kg/day for 7 days; type: functional, Mesocricetus auratus; design: scale not given: the % may be the effect or the level left
# Procedure, shortened: (§5)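 HFD-fed Syrian golden hamsters, six per group, fed a high-fructose diet. Oral dosing in 1% gum acacia for 7 days. Sham group received vehicle. Plasma TG was measured and body weight tracked. Results given as % change versus HFD control.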
# [21] = system: Syrian golden hamster; test: Antidyslipidemic activity in high fructose and high-fat diet fed dyslipidemic Syrian golden hamster model assessed as increase in HDL-cholesterol level at 25 mg/kg/day for 7 days; type: functional, Mesocricetus auratus
# [22] = system: Syrian golden hamster; test: Antidyslipidemic activity in high fructose and high-fat diet fed dyslipidemic Syrian golden hamster model assessed as reduction in cholesterol level at 25 mg/kg/day for 7 days; type: functional, Mesocricetus auratus; design: scale not given: the % may be the effect or the level left
# [23] = system: Syrian golden hamster; test: Antidyslipidemic activity in high fructose and high-fat diet fed dyslipidemic Syrian golden hamster model assessed as increase in lipoprotein lipase level at 30 mg/kg/day, po for 7 day, po; type: functional, Mesocricetus auratus; procedure, shortened: as §2
# [24] = system: Rattus norvegicus; test: Antidiabetic activity in sucrose challenged streptozotocin-induced diabetic Sprague-Dawley rat model assessed as reduction in glucose levels at 100 mg/kg, po measured after 5 hrs; type: functional; design: scale not given: the % may be the effect or the level left
# [25] = system: Syrian golden hamster; test: Reduction in body weight in high fructose and high-fat diet fed dyslipidemic Syrian golden hamster model at 30 mg/kg/day, po for 7 days; type: functional, Mesocricetus auratus; design: scale not given: the % may be the effect or the level left; procedure, shortened: as §5
# [26] = system: Syrian golden hamster; test: Antidyslipidemic activity in high fructose and high-fat diet fed dyslipidemic Syrian golden hamster model assessed as reduction in glycerol level at 30 mg/kg/day, po for 7 day, po; type: functional, Mesocricetus auratus; design: scale not given: the % may be the effect or the level left; procedure, shortened: as §2
# [27] = system: Syrian golden hamster; test: Antidyslipidemic activity in high fructose and high-fat diet fed dyslipidemic Syrian golden hamster model assessed as reduction in LDL-cholesterol level at 30 mg/kg/day, po for 7 day, po; type: functional, Mesocricetus auratus; design: scale not given: the % may be the effect or the level left; procedure, shortened: as §2
# [28] = system: Syrian golden hamster; test: Antidyslipidemic activity in high fructose and high-fat diet fed dyslipidemic Syrian golden hamster model assessed as reduction in NEFA level at 30 mg/kg/day, po for 7 day, po; type: functional, Mesocricetus auratus; design: scale not given: the % may be the effect or the level left; procedure, shortened: as §2
# [29] = system: Syrian golden hamster; test: Antidyslipidemic activity in high fructose and high-fat diet fed dyslipidemic Syrian golden hamster model assessed as increase in HDL-cholesterol level at 30 mg/kg/day, po for 7 day, po; type: functional, Mesocricetus auratus; procedure, shortened: as §2
# [30] = system: Rattus norvegicus; test: Antidiabetic activity in sucrose challenged streptozotocin-induced diabetic Sprague-Dawley rat model assessed as reduction in glucose levels at 100 mg/kg, po measured after 24 hrs; type: functional
# [31] = system: Syrian golden hamster; test: Antidyslipidemic activity in high fructose and high-fat diet fed dyslipidemic Syrian golden hamster model assessed as reduction in triglyceride level at 30 mg/kg/day, po for 7 day, po; type: functional, Mesocricetus auratus; design: scale not given: the % may be the effect or the level left; procedure, shortened: as §5
Structure (SMILES),Percent increase in HDL-C/cholesterol ratio vs vehicle [1],Activity [2] [%],Activity [3] [%],Activity [4] [%],Activity [5] [%],Activity [6] [%],Activity [7] [%],Activity [8] [%],Activity [9] [%],Activity [11] [%],Activity [12],Activity [13] [%],Activity [14],Activity [15] [%],Activity [16] [%],Activity [18] [%],Activity [19] [%],Activity [20] [%],also measured
CC(C)NCC(O)COc1ccc2c(=O)cc(-c3cc(O)cc(O)c3)oc2c1 (racemic),32.1,47.7,32,32,28,11.8,14.2,39.5,29,48.9,inactive,22.3,Active,33.2,15.3,–,–,–,Activity [10]: 13.8%; Activity [17]: 14.9%
CC(C)(C)NC[C@@H](O)COc1ccc2c(=O)cc(-c3cc(OCc4ccccc4)cc(OCc4ccccc4)c3)oc2c1,28.8,–,–,–,–,8.3,14.1,34.1,–,–,inactive,18,–,33.3,15.9,9.78,3.73,8.4,Activity [21]: 7.08%; Activity [22]: 5.52%
CC(C)OC(=O)C(C)(C)Oc1ccc(C(=O)c2ccc(Cl)cc2)cc1 [FENOFIBRATE],–,56.3,32.9,18.9,30.3,–,–,–,6.43,53.4,–,–,Active,–,–,26.8,6.78,25.5,Activity [23]: 24.7%; Activity [24]: 1.47%; Activity [25]: 10.2%; Activity [26]: 22.1%; Activity [27]: 32.3%; Activity [28]: 22.2%; Activity [29]: 9.68%; Activity [30]: inactive; Activity [31]: 30.2%
CN(CCOc1ccc(CC2SC(=O)NC2=O)cc1)c1ccccn1 (stereo not given) [ROSIGLITAZONE],108.7,–,–,–,–,6.98,24.5,54.3,–,–,-18.3%,40.5,–,49.5,32.6,–,–,–,–
CC(C)NC[C@@H](O)COc1ccc2c(=O)cc(-c3cc(O)cc(O)c3)oc2c1,16.6,–,–,–,–,3.59,14.1,28.2,–,–,inactive,9.1,–,22.4,11.2,–,–,–,–
